Experimental data taken from ChEMBL document CHEMBL3393048, “Discovery of potent cytotoxic ortho-aryl chalcones as new scaffold targeting tubulin and mitosis with affinity-based fluorescence” (J Med Chem, 2014).
Active and inactive are the calls of the source. The calls are words filed in the database; no cut-off is given here.

What was measured:
[1] = Antiproliferative activity against human CNE2 cells after 48 hrs by SRB method; assay type: functional, cell-based; conditions: CNE-2, 48 h
Method in brief: (§1)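 SRB assay. Cells in DMEM high glucose with 10% FBS were seeded at 5000/well and grown 24 h; a day-0 plate was fixed at that point. Compounds were added in triplicate for 48 h. IC50 came from nonlinear regression of dose–response curves from at least two independent experiments.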

[2] = test system: SW480; test: Antiproliferative activity against human SW480 cells after 48 hrs by SRB method; assay type: functional, cell-based; conditions: SW480, 48 h; method in brief: as §1
[3] = test system: HepG2; test: Antiproliferative activity against human HepG2 cells after 48 hrs by SRB method; assay type: functional, cell-based; conditions: HepG2, 48 h; method in brief: as §1
[4] = test system: MCF7; test: Antiproliferative activity against human MCF7 cells after 48 hrs by SRB method; assay type: functional, cell-based; conditions: MCF7, 48 h; method in brief: as §1
[5] = test system: A549; test: Antiproliferative activity against human A549 cells after 48 hrs by SRB method; assay type: functional, cell-based; conditions: A549, 48 h
Method in brief: as §1, with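 “h. Cells were fixed with TCA at 4 °C for 1 h, stained with 0.4% SRB, and the dye was solubilized in 10 mM Tris pH 10.4. OD was read at 515 nm with day-0 OD subtracted.” for “h.”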

[6] = target: Tubulin (Homo sapiens) (UniProt P68371+Q9H4B7+P0DPH7+P68366+Q13509+Q71U36+P04350+Q3ZCM7+P07437+P68363+Q9BQE3+Q6PEY2+Q13885+Q9BVA1+Q9BUF5); test: Inhibition of tubulin polymerization (unknown origin) at 20 uM by DAPI staining-based fluorescence microscopy; assay type: protein-complex assay
[7] = Antiproliferative activity against vincristine-resistant human HCT8 cells after 48 hrs by SRB method; assay type: functional, cell-based; conditions: HCT-8, 48 h
Method in brief: as §1, with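 “h. Cells were fixed with TCA at 4 °C for 1 h, stained with 0.4% SRB, and the dye was solubilized in 10 mM Tris pH 10.4. OD was read at 515 nm with day-0 OD subtracted.” for “h.”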

[8] = test system: A549; test: Antiproliferative activity against cis-platinum-resistant human A549 cells after 48 hrs by SRB method; assay type: functional, cell-based; conditions: A549, 48 h
Method in brief: as §1, with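 “h. Cells were fixed with TCA at 4 °C for 1 h, stained with 0.4% SRB, and the dye was solubilized in 10 mM Tris pH 10.4. OD was read at 515 nm with day-0 OD subtracted.” for “h.”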

[9] = test system: A2780; test: Antiproliferative activity against taxol-resistant human A2780 cells after 48 hrs by SRB method; assay type: functional, cell-based; conditions: A2780, 48 h; method in brief: as §1
[10] = test system: MCF7; test: Drug resistance index, ratio of IC50 for doxorubicin-resistant human MCF7 cells to IC50 for human MCF7 cells; assay type: functional
Method in brief: (§2)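 Drug resistance index = IC50 in the resistant line / IC50 in its parental line. […] Pairs: A549/CDDP vs A549, MCF-7/DOX vs MCF-7, A2780/TAX vs A2780, HCT-8/VCT vs HCT-8.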

[11] = target: Tubulin; test: Inhibition of tubulin polymerization (unknown origin) by DAPI staining-based fluorescence microscopy; assay type: protein-complex assay, Homo sapiens
Method in brief: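 Purified tubulin (99% pure; 20 μM as supplied) mixed with compound in general tubulin buffer (80 mM PIPES pH 6.9, 2.0 mM MgCl₂, 0.5 mM EGTA) with 1 mM GTP, 20% glycerol and DAPI reporter. Polymerization tracked kinetically at 37 °C as fluorescence rise (ex 360, em 450 nm). Duplicate wells per concentration. IC50 from at least two independent experiments.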

[12] = test system: A549; test: Drug resistance index, ratio of IC50 for cis-platinum-resistant human A549 cells to IC50 for human A549 cells; assay type: functional; method in brief: as §2
[13] = Drug resistance index, ratio of IC50 for vincristine-resistant human HCT8 cells to IC50 for human HCT8 cells; assay type: functional, HCT-8; method in brief: as §2
[14] = test system: A2780; test: Antiproliferative activity against human A2780 cells after 48 hrs by SRB method; assay type: functional, cell-based; conditions: A2780, 48 h; method in brief: as §1
[15] = test system: MCF7; test: Antiproliferative activity against doxorubicin-resistant human MCF7 cells after 48 hrs by SRB method; assay type: functional, cell-based; conditions: MCF7, 48 h; method in brief: as §1
[16] = Antiproliferative activity against human HCT8 cells after 48 hrs by SRB method; assay type: functional, cell-based; conditions: HCT-8, 48 h; method in brief: as §1
[17] = test system: A2780; test: Drug resistance index, ratio of IC50 for taxol-resistant human A2780 cells to IC50 for human A2780 cells; assay type: functional; method in brief: as §2
[18] = test system: A549; test: Cell cycle arrest in human A549 cells assessed as accumulation at G2/M phase at 7.81 to 250 nM after 24 hrs by Hoechst 33342 staining-based ArrayScanVTI analysis; assay type: functional
Method in brief: (§3)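 A549 cells were seeded at 5000/well, cultured overnight, then treated 24 h over a 7.81–250 concentration series. Cells were fixed in prewarmed paraformaldehyde 10 min, permeabilized with Triton X-100, and nuclei stained with Hoechst 33342. Imaging was by ArrayScan VTI high-content analysis. Phase percentage = cells within a gated fluorescence intensity / total cells counted.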

[19] = test system: A549; test: Cell cycle arrest in human A549 cells assessed as accumulation at G2/M phase at 62.5 nM after 24 hrs by Hoechst 33342 staining-based ArrayScanVTI analysis; assay type: functional; method in brief: as §3

Row | Structure (SMILES) | IC50 [1] [µM] | IC50 [2] [µM] | IC50 [3] [nM] | IC50 [4] [µM] | IC50 [5] [µM] | further results
1 | COc1cc(C(=O)/C=C/c2ccccc2-c2ccc(F)cc2)cc(OC)c1OC | 3.8 | 2.2 | 12000 | 9.1 | 2.2 | –
2 | Cc1ccc(/C=C/C(=O)c2ccccc2-c2ccc(F)cc2)o1 | 14 | 23 | 12000 | 23 | 31 | –
3 | COc1cc(C(=O)/C=C/c2ccccc2-c2ccc(F)cc2)ccc1O | 4.8 | 4.2 | 3100 | 5.4 | 4.6 | –
4 | COc1ccc(C(=O)/C=C/c2ccccc2-c2ccc(F)nc2)cc1O | 2.1 | 1.6 | 1800 | 2 | 3.2 | –
5 | COc1ccc(C(=O)/C=C/c2ccccc2-c2ccc(F)nc2)cc1OC | 17 | 15 | 17000 | 41 | 17 | –
6 | COc1ccc(-c2ccccc2C(=O)/C=C/c2ccc(Br)cc2)cc1OC | 4.8 | 6.5 | 3300 | 8.3 | 6.8 | inhibition [6]: inactive
7 | COc1cccc2c1C(=O)c1c(O)c3c(c(O)c1C2=O)C[C@@](O)(C(=O)CO)C[C@@H]3O[C@H]1C[C@H](N)[C@H](O)[C@H](C)O1 [DOXORUBICIN] | – | – | – | – | – | IC50 [7]: 3400 nM; IC50 [8]: 290 nM; IC50 [9]: 1900 nM
8 | COc1ccc(OC)c(/C=C/C(=O)c2ccccc2-c2ccc(OC)c(OC)c2)c1 | 2.4 | 5.2 | 2100 | 3.1 | 4.1 | inhibition [6]: Active
9 | COc1ccc(/C=C/C(=O)c2ccccc2-c2cccc(F)c2)cc1 | 0.073 | 0.14 | 110 | 0.64 | 0.28 | Ratio IC50 [10]: 0.64; IC50 [11]: 4 µM; Ratio IC50 [12]: 2.1; IC50 [7]: 220 nM; Ratio IC50 [13]: 1.1; IC50 [8]: 480 nM; IC50 [14]: 160 nM; IC50 [15]: 84 nM; IC50 [16]: 200 nM; Ratio IC50 [17]: 5.2; IC50 [9]: 860 nM
10 | COc1ccc(-c2ccccc2C(=O)/C=C/c2ccc(F)cc2)cc1OC | 5.4 | 6.8 | 4300 | 7.1 | 8.6 | inhibition [6]: inactive
11 | COc1ccc(OC)c(/C=C/C(=O)c2ccccc2-c2ccc(F)cc2)c1 | 0.75 | 2.4 | 520 | 1.7 | 1.1 | –
12 | COc1ccc(/C=C/C(=O)c2ccccc2-c2ccc(F)cc2)cc1OC | 0.081 | 0.57 | 95 | 0.24 | 0.44 | –
13 | COc1ccc(C(=O)/C=C/c2ccccc2-c2ccc(F)cc2)cc1O | 0.75 | 0.34 | 190 | 0.56 | 0.94 | –
14 | COc1ccc(/C=C/C(=O)c2ccccc2-c2ccc(F)cc2)cc1B(O)O | 0.021 | 0.041 | 30 | 0.22 | 0.082 | Ratio IC50 [10]: 0.6; Activity [18]: Active; IC50 [11]: 3.4 µM; Ratio IC50 [12]: 1.1; IC50 [7]: 84 nM; Ratio IC50 [13]: 1.3; IC50 [8]: 74 nM; Activity [19]: Active; IC50 [14]: 63 nM; IC50 [15]: 24 nM; IC50 [16]: 63 nM; Ratio IC50 [17]: 3.6; IC50 [9]: 230 nM
15 | COc1cc(CNC(=O)c2ccccc2-c2ccc(F)cc2)cc(OC)c1OC | > 50 | > 50 | > 50000 | > 50 | > 50 | –
16 | COc1ccc(CNC(=O)c2ccccc2-c2ccc(F)cc2)cc1OC | > 50 | > 50 | > 50000 | > 50 | > 50 | –
